Results from different studies.
MAL12: Alpha-glucosidase MAL12 (MAL12, Saccharomyces cerevisiae S288c, UniProt P53341)

CC1(CN)CCN(c2cnc3c(Sc4ccncc4Cl)n[nH]c3n2)CC1  IC50 (Tyrosine-protein phosphatase non-receptor type 1 (PTPN1, Homo sapiens, UniProt P18031); enzyme activity, inhibitor): > 100 µM
COc1ccc(NC(=O)Cn2cc(CSc3nc4ccccc4cc3/C=N/NC(N)=S)nn2)cc1  IC50 (MAL12; enzyme activity, inhibitor): 192 µM
COc1cc(C(c2c(O)c3ccccc3oc2=O)c2c(O)c3ccccc3oc2=O)ccc1OCc1cn(CC(=O)Nc2ccc([N+](=O)[O-])cc2)nn1  IC50 (MAL12; enzyme activity, inhibitor, absorbance): 12.2 µM
NC(=S)N/N=C/c1cc2ccccc2nc1SCc1cn(CC(=O)Nc2ccccc2)nn1  IC50 (MAL12; enzyme activity, inhibitor): 379 µM
Cn1c(=O)c2c(ncn2C)n(C)c1=O  IC50 (Solute carrier family 22 member 6 (SLC22A6, Homo sapiens, UniProt Q4U2R8); transporter uptake, inhibitor, radiometric; oocytes): 155 µM
NC(=S)N/N=C/c1cc2ccccc2nc1SCc1cn(CC(=O)Nc2ccc(O)cc2)nn1  IC50 (MAL12; enzyme activity, inhibitor): 311 µM
CC(=O)OC[C@H]1O[C@@H](OC[C@H]2O[C@@H](OC(=O)[C@]34CCC(C)(C)C[C@H]3C3=CC[C@@H]5[C@@]6(C)CC[C@H](O[C@@H]7OC[C@H](O)[C@H](O)[C@H]7O[C@@H]7O[C@H](CO)[C@@H](O)[C@H](O)[C@H]7O)C(C)(C)[C@@H]6CC[C@@]5(C)[C@]3(C)CC4)[C@H](O)[C@@H](O)[C@@H]2O)[C@H](O)[C@@H](O)[C@@H]1O[C@@H]1O[C@@H](C)[C@H](O)[C@@H](O)[C@H]1O  IC50 (MAL12; enzyme activity, inhibitor): 0.75 µM
COc1cc(C(c2c(O)c3ccccc3oc2=O)c2c(O)c3ccccc3oc2=O)ccc1OCc1cn(CC(=O)Nc2cccc([N+](=O)[O-])c2)nn1  IC50 (MAL12; enzyme activity, inhibitor, absorbance): 16.3 µM
Cc1ccccc1NC(=O)Cn1cc(CSc2nc3ccccc3cc2/C=N/NC(N)=S)nn1  IC50 (MAL12; enzyme activity, inhibitor): 354 µM
CCOC(=O)[C@H]1O[C@@H]1C(=O)N[C@@H](CC(C)C)C(=O)NCCC(C)C  IC50 (Cathepsin S (CTSS, Homo sapiens, UniProt P25774); enzyme activity, inhibitor, fluorescence): 19.1 µM
C[C@@H]1O[C@@H](O[C@H]2[C@H](O[C@H]3CC[C@@]4(C)[C@@H](CC[C@]5(C)[C@@H]4CC=C4[C@@H]6CC(C)(C)CC[C@]6(C(=O)O)CC[C@]45C)[C@]3(C)CO)OC[C@H](O)[C@@H]2O)[C@H](O)[C@H](O)[C@H]1O  IC50 (MAL12; enzyme activity, inhibitor): 0.6 µM
Cc1cccc(NC(=O)Cn2cc(CSc3nc4ccccc4cc3/C=N/NC(N)=S)nn2)c1  IC50 (MAL12; enzyme activity, inhibitor): 247 µM
COc1cc(C(c2c(O)c3ccccc3oc2=O)c2c(O)c3ccccc3oc2=O)ccc1OCc1cn(CC(=O)Nc2ccccc2C)nn1  IC50 (MAL12; enzyme activity, inhibitor, absorbance): 50.2 µM
Cc1ccc2[nH]c(=O)c(CNC3CCCCC3)cc2c1  IC50 (Alpha-1A adrenergic receptor (ADRA1A, Homo sapiens, UniProt P35348, I178V/M292L); calcium signal, antagonist): 1.62 µM
C[C@@H]1O[C@@H](O[C@H]2[C@H](O[C@H]3CC[C@@]4(C)[C@@H](CC[C@]5(C)[C@@H]4CC=C4[C@@H]6CC(C)(C)CC[C@]6(C(=O)O[C@@H]6O[C@H](CO[C@@H]7O[C@H](CO)[C@@H](O[C@@H]8O[C@@H](C)[C@H](O)[C@@H](O)[C@H]8O)[C@H](O)[C@H]7O)[C@@H](O)[C@H](O)[C@H]6O)CC[C@]45C)[C@]3(C)CO)OC[C@H](O)[C@@H]2O)[C@H](O)[C@H](O)[C@H]1O  IC50 (MAL12; enzyme activity, inhibitor): 1.78 µM
NC(=S)N/N=C/c1cc2ccccc2nc1SCc1cn(CC(=O)Nc2ccc(Br)cc2)nn1  IC50 (MAL12; enzyme activity, inhibitor): 434 µM
C=C1CC[C@]2(C(=O)O[C@@H]3O[C@H](CO[C@@H]4O[C@H](CO)[C@@H](O[C@@H]5O[C@@H](C)[C@H](O)[C@@H](O)[C@H]5O)[C@H](O)[C@H]4O)[C@@H](O)[C@H](O)[C@H]3O)CC[C@]3(C)C(=CC[C@@H]4[C@@]5(C)CC[C@H](O[C@@H]6OC[C@H](O)[C@H](O)[C@H]6O[C@@H]6O[C@@H](C)[C@H](O)[C@@H](O)[C@H]6O)C(C)(C)[C@@H]5CC[C@]43C)[C@@H]2C1  IC50 (MAL12; enzyme activity, inhibitor): 0.74 µM
COc1cc(C(c2c(O)c3ccccc3oc2=O)c2c(O)c3ccccc3oc2=O)ccc1OCc1cn(CC(=O)Nc2ccc(C)cc2)nn1  IC50 (MAL12; enzyme activity, inhibitor, absorbance): 41.1 µM
C[C@@H]1O[C@@H](O[C@H]2[C@H](O)[C@@H](O)[C@H](OC[C@H]3O[C@@H](OC(=O)[C@]45CCC(C)(C)C[C@H]4C4=CC[C@@H]6[C@@]7(C)CC[C@H](O[C@@H]8OC[C@H](O)[C@H](O)[C@H]8O[C@@H]8O[C@H](CO)[C@@H](O)[C@H](O)[C@H]8O)C(C)(C)[C@@H]7CC[C@@]6(C)[C@]4(C)CC5)[C@H](O)[C@@H](O)[C@@H]3O)O[C@@H]2CO)[C@H](O)[C@H](O)[C@H]1O  IC50 (MAL12; enzyme activity, inhibitor): 0.61 µM
Cc1ccc2oc(=O)cc(NCCO)c2c1  IC50 (Alpha-1A adrenergic receptor (ADRA1A, Homo sapiens, UniProt P35348, I178V); calcium signal, antagonist): 331 µM
